Reference: ChEMBL document CHEMBL3868588, “Emestrins: Anti-Cryptococcus Epipolythiodioxopiperazines from Podospora australis” (J Nat Prod, 2016)
In brackets after ≈: the same amount, converted by molar mass.

Assays:
Candida albicans = assay: Antifungal activity against Candida albicans ATCC 10231 measured after 24 hrs by resazurin-staining based serial dilution method; format: functional; conditions: ATCC 10231, 24 h
Outline: (§1)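 Serial dilution per NCCLS guidance in 96-well plates with YM test medium (1% maltose extract, 0.2% yeast extract, 0.4% agar). Compounds in DMSO, diluted in growth medium; amphotericin B positive control. Incubated at 25 °C; C. albicans ATCC 10231 read at 24 h, C. neoformans H99 at 48 h. Visual end point, OD and PrestoBlue resazurin viability; MIC = lowest concentration giving 100% inhibition versus untreated control.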

Cryptococcus neoformans = assay: Antifungal activity against Cryptococcus neoformans H99 after 48 hrs by resazurin-staining based serial dilution method; format: functional; conditions: var grubii H99 ; outline: as §1
[1] = Antiproliferative activity against human DU145 cells; format: functional, cell-based; conditions: DU-145

Row | MIC (Candida albicans) | MIC (Cryptococcus neoformans) | SMILES | IC50 [1]
1 | > 25.6 µg/mL | 1.6 µg/mL (≈ 2.68 µM) | COc1ccc2cc1Oc1cc(ccc1OC)C(=O)O[C@H]1C=COC=C3[C@@H](O)[C@]45SS[C@](C2)(C(=O)N4[C@@H]31)N(C)C5=O | 
2 | > 25.6 µg/mL | 25.6 µg/mL (≈ 37.8 µM) | COc1ccc2cc1Oc1cc(ccc1OC)[C@H](O)[C@]13SSSS[C@@]4(C(=O)N1C)[C@H](O)C1=COC=C[C@H](OC2=O)[C@H]1N4C3=O | 
3 | > 25.6 µg/mL | 6.4 µg/mL (≈ 9.93 µM) | COc1ccc2cc1Oc1cc(ccc1OC)[C@H](O)[C@]13SSS[C@@]4(C(=O)N1C)[C@H](O)C1=COC=C[C@H](OC2=O)[C@H]1N4C3=O | 
4 | 6.4 µg/mL (≈ 10.4 µM) | 0.8 µg/mL (≈ 1.31 µM) | COc1ccc2cc1Oc1cc(ccc1OC)[C@H](O)[C@]13SS[C@@]4(C(=O)N1C)[C@H](O)C1=COC=C[C@H](OC2=O)[C@H]1N4C3=O | 9.3 nM
5 | 1.6 µg/mL (≈ 1.73 µM) | 0.8 µg/mL (≈ 0.866 µM) | C[C@@H]1[C@H](O)[C@@H](C)/C=C/C=C/C=C/C=C/C=C/C=C/C=C/[C@H](O[C@@H]2O[C@H](C)[C@@H](O)[C@H](N)[C@@H]2O)C[C@@H]2O[C@](O)(C[C@@H](O)C[C@@H](O)[C@H](O)CC[C@@H](O)C[C@@H](O)CC(=O)O[C@H]1C)C[C@H](O)[C@H]2C(=O)O [AMPHOTERICIN B] | 
